Values belong to the compound of their own block, whether it stands above or below them.
Tests used:
[1] = Effect on plasma amine oxidase (0.1 uM) after 30 min of incubation at pH 7.2; format: cell-free; details: 0.5 h, read-out: I50
Summary of the method: (§1)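 Purified bovine plasma amine oxidase at 0.1 µM in 0.1 M phosphate buffer, pH 7.2, at 37 °C. Inhibitor added at zero time and preincubated. Saturating 3 mM benzylamine then added and benzaldehyde formation read at 250 nm (E = 12.500 M-1 cm-1). I50 is the concentration halving activity. Two experiments in duplicate.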

[2] = organism: Rattus norvegicus; test: Brain mitochondrial activity measured at 0 min of incubation at 1 uM concentration; format: functional
Summary of the method: (§2)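 Rat brain mitochondria isolated by differential centrifugation of homogenates in 0.25 M sucrose, pH 7.4, then suspended in 0.1 M phosphate buffer, pH 7.2, at 37 °C. Inhibitor added at zero time, then saturating 1 mM kynuramine added after the incubation period. MAO activity read fluorimetrically. Percent inhibition reported from three experiments in duplicate.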

[3] = organism: Rattus norvegicus; test: Brain mitochondrial activity measured at 0 min of incubation at 100 uM concentration; format: functional; summary of the method: as §2
[4] = organism: Rattus norvegicus; test: Brain mitochondrial activity measured at 120 min of incubation at 1 uM concentration; format: functional; summary of the method: as §2
[5] = organism: Rattus norvegicus; test: Brain mitochondrial activity measured at 120 min of incubation at 10 uM concentration; format: functional; summary of the method: as §2
[6] = organism: Rattus norvegicus; test: Brain mitochondrial activity measured at 120 min of incubation at 100 uM concentration; format: functional; summary of the method: as §2
[7] = Effect on plasma amine oxidase (0.1 uM) after 15 min of incubation at pH 7.2; format: cell-free; details: 0.25 h, read-out: I50; summary of the method: as §1
[8] = Effect on plasma amine oxidase (0.1 uM) after 0 min of incubation at pH 7.2; format: cell-free; details: 0 h, read-out: I50; summary of the method: as §1
[9] = Effect on plasma amine oxidase (0.1 uM) after 60 min of incubation at pH 7.2; format: cell-free; details: 1 h, read-out: I50; summary of the method: as §1
[10] = organism: Rattus norvegicus; test: Brain mitochondrial activity measured at 0 min of incubation at 10 uM concentration; format: functional; summary of the method: as §2
[11] = Effect on placental diamine oxidase (0.1 uM) after 30 min of incubation at pH 7.2; parameters: species or system Homo sapiens; details: read-out: I50
Summary of the method: (§3)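 Purified human placental diamine oxidase at 0.1 µM in 0.1 M phosphate buffer, pH 7.2, at 37 °C. Inhibitor added at zero time. After preincubation, saturating 3 mM p-[(dimethylamino)methyl]benzylamine added. Product aldehyde followed at 250 nm (E = 10.400 M-1 cm-1). I50 is the concentration giving 50% loss of activity. Two experiments in duplicate.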

[12] = Ki value measured for the inhibition of copper dependent amine oxidase in bovine plasma; format: cell-free
Summary of the method: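 Bovine plasma amine oxidase, 36 µg/mL (0.2 µM), in 0.1 M phosphate buffer, pH 7.2. Benzylamine at 0.5, 2.5 and 5 mM, with no preincubation. Rate measured as benzaldehyde formed per minute at 37 °C. Apparent Ki taken from Dixon plots.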

[13] = Ki value measured for the inhibition of human placenta diamine oxidase
Summary of the method: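 Human placental diamine oxidase, 47 µg/mL (0.2 µM), in 0.1 M phosphate buffer, pH 7.2, with no preincubation. […] oxidation followed at 250 nm at 37 °C. Apparent Ki estimated from Dixon plots.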

[14] = Effect on placental diamine oxidase (0.1 uM) after 0 min of incubation at pH 7.2; parameters: species or system Homo sapiens; details: read-out: I50; summary of the method: as §3

Compound: NNC(=O)c1cccc(-n2cccc2)c1
IC50 [11]: 100 µM
Inhibition [2]: 0%
Inhibition [3]: 0%
Inhibition [4]: 0%
Ki [12]: 85 µM
Ki [13]: 110 µM
Inhibition [5]: 5%
Inhibition [6]: 8%
IC50 [14]: 100 µM
Inhibition [10]: 0%

Compound: Cc1ccc(C)n1-c1ccc(CC(=O)NN)cc1
IC50 [11]: 50 µM
Inhibition [2]: 0%
Inhibition [3]: 2%
Inhibition [4]: 0%
Ki [12]: 10 µM
Inhibition [5]: 0%
Inhibition [6]: 3%
IC50 [14]: 100 µM
Inhibition [10]: 0%

Compound: NNC(=O)Cc1ccc(-n2cccc2)cc1
IC50 [11]: 10 µM
Inhibition [2]: 0%
Inhibition [3]: 6%
Inhibition [4]: 2%
Ki [12]: 0.5 µM
Ki [13]: 10 µM
Inhibition [5]: 4%
Inhibition [6]: 9%
IC50 [14]: 10 µM
Inhibition [10]: 0%

Compound: NNC(=O)c1ccc(-n2cccc2)cc1
IC50 [11]: 50 µM
Inhibition [2]: 0%
Inhibition [3]: 0%
Inhibition [4]: 2%
Ki [12]: 80 µM
Ki [13]: 100 µM
Inhibition [5]: 16%
Inhibition [6]: 18%
IC50 [14]: 200 µM
Inhibition [10]: 0%

Compound: CC(C)=NNC(=O)Cc1ccc(-n2cccc2)cc1
IC50 [11]: 10 µM
Inhibition [2]: 0%
Inhibition [3]: 0%
Inhibition [4]: 12%
Ki [12]: 0.8 µM
Ki [13]: 10 µM
Inhibition [5]: 12%
Inhibition [6]: 18%
IC50 [14]: 50 µM
Inhibition [10]: 0%

The next lines start with results.

IC50 [1]: 10 µM
IC50 [7]: 10 µM
IC50 [8]: 100 µM
IC50 [9]: 5 µM
Compound: NNC(=O)c1ccncc1 [ISONIAZID]
Inhibition [2]: 12%
Inhibition [3]: 19%
Inhibition [4]: 16%
Inhibition [5]: 16%
Inhibition [6]: 22%
Inhibition [10]: 14%

IC50 [11]: 100 µM
Ki [12]: 300 µM
Ki [13]: 250 µM
IC50 [14]: 100 µM
Compound: NNC(=O)c1ccccc1-n1cccc1
Inhibition [2]: 0%
Inhibition [3]: 0%
Inhibition [4]: 3%
Inhibition [5]: 5%
Inhibition [6]: 6%
Inhibition [10]: 0%

IC50 [11]: 10 µM
Ki [12]: 0.7 µM
Ki [13]: 100 µM
IC50 [14]: 50 µM
Compound: NNC(=O)Cc1cccc(-n2cccc2)c1
Inhibition [2]: 0%
Inhibition [3]: 3%
Inhibition [4]: 0%
Inhibition [5]: 3%
Inhibition [6]: 15%
Inhibition [10]: 2%

Reference: ChEMBL document CHEMBL1124086, “Inhibition of copper-dependent amine oxidases by some hydrazides of pyrrol-1-ylbenzoic and pyrrol-1-ylphenylacetic acids” (J Med Chem, 1988)
